Laboratory results: ChEMBL document CHEMBL5252534, “Discovery of a Noncovalent, Mutant-Selective Epidermal Growth Factor Receptor Inhibitor” (J Med Chem, 2016)
≈ marks a conversion by molar mass, not a printed value. Calls of active or inactive are those of the source. The rule behind the calls is not given here.

Assays:
[1] = biological target: T1, Epidermal growth factor receptor (Homo sapiens, UniProt P00533, 746-750DEL/T790M); assay: Inhibition of human EGFR T790M/del (746 to 750 residues) mutant assessed as apparent inhibition constant using Fl-EEPLYWSFPAKKK-CONH2 peptide as substrate preincubated for 30 mins followed by addition of substrate and measured after 30 mins by Morrison plot analysis; settings: read-out: Ki(app)
T1 sequence (P00533 whole entry, looked up, stated change not applied, the tested form may be a part): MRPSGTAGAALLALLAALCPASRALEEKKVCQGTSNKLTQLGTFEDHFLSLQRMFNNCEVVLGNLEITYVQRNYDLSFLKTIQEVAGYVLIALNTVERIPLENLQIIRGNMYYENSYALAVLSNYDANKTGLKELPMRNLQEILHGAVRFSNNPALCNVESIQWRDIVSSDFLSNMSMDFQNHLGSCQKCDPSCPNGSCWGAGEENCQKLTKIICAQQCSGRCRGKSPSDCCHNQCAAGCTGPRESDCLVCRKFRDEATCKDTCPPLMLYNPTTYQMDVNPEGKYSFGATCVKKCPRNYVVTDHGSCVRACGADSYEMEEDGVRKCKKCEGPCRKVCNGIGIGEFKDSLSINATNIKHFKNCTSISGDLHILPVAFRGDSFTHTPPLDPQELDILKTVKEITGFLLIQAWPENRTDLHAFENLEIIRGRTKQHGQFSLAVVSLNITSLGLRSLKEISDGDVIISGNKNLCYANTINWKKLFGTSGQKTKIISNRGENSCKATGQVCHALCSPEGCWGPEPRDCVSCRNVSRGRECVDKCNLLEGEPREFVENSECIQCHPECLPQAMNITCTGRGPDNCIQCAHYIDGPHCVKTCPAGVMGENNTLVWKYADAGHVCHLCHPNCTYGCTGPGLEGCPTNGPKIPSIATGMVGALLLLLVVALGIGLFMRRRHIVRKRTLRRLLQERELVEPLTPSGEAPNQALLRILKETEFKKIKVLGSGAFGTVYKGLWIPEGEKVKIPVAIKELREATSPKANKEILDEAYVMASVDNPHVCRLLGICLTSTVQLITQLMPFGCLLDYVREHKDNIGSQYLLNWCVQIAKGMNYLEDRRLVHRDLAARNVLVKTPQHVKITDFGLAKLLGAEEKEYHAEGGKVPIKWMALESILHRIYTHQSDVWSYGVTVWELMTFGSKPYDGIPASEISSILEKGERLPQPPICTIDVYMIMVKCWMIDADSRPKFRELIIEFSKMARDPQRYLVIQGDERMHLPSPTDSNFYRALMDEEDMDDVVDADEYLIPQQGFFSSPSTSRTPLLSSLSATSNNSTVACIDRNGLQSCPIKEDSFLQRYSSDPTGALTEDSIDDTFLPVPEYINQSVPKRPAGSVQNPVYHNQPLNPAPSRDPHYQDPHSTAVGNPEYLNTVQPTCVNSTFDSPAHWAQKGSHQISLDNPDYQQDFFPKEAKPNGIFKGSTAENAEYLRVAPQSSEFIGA
Outline: (§1)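 Biochemical kinase Ki determination; reported values are geometric means of at least two independent experiments.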

[2] = biological target: T2, Epidermal growth factor receptor (Homo sapiens, UniProt P00533, 746-750DEL); assay: Inhibition of human EGFR del (746 to 750) mutant assessed as apparent inhibition constant using Fl-EEPLYWSFPAKKK-CONH2 as substrate preincubated for 30 mins followed by addition of substrate and measured after 30 mins by Morrison plot analysis; settings: read-out: Ki(app); outline: as §1
T2 sequence (P00533 whole entry, looked up, stated change not applied): as the sequence (P00533 whole entry, looked up, stated change not applied, the tested form may be a part) above

[3] = biological target: T3, Epidermal growth factor receptor (Homo sapiens, UniProt P00533); assay: Inhibition of wild type human EGFR assessed as apparent inhibition constant using Fl-EEPLYWSFPAKKK-CONH2 as substrate preincubated for 30 mins followed by addition of substrate and measured after 30 mins by Morrison plot analysis; settings: read-out: Ki(app)
Target sequence in this assay (P00533 whole entry): as the sequence (P00533 whole entry, looked up, stated change not applied, the tested form may be a part) above

[4] = Aqueous kinetic solubility of compound in PBS buffer at pH 7.4 at 100 uM incubated for 24 hrs by LC/CLND analysis; assay type: physicochemical; settings: read-out: Kinetic_solubility
Outline: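 Kinetic aqueous solubility measured at pH 7.4.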

[5] = Apparent permeability across apical to basolateral side in dog MDCK cells; assay type: ADME, cell-based, Canis lupus familiaris
[6] = biological target: Epidermal growth factor receptor (Homo sapiens, UniProt P00533, L858R); assay: Inhibition of human EGFR L858R mutant assessed as apparent inhibition constant using Fl-EEPLYWSFPAKKK-CONH2 peptide as substrate preincubated for 30 mins followed by addition of substrate and measured after 30 mins by Morrison plot analysis; settings: read-out: Ki(app); outline: as §1
[7] = biological target: T4, Epidermal growth factor receptor (Homo sapiens, UniProt P00533, L858R/T790M); assay: Inhibition of human EGFR T790M/L858R double mutant assessed as apparent inhibition constant using Fl-EEPLYWSFPAKKK-CONH2 as peptide substrate preincubated for 30 mins followed by addition of substrate and measured after 30 mins by Morrison plot analysis; settings: read-out: Ki(app)
[8] = biological target: T2, Epidermal growth factor receptor; assay type: cell-based, PC-9
[9] = Clearance in human liver microsomes; assay type: ADME, Microsome
Outline: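 Incubation with human liver microsomes; intrinsic clearance scaled to predicted hepatic clearance as Clhep = (Q × Clint)/(Q + Clint), where Q is liver blood flow.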

[10] = biological target: T4, Epidermal growth factor receptor; assay type: cell-based, NCI-H1975
[11] = biological target: T3, Epidermal growth factor receptor; assay: Inhibition of EGFR autophosphorylation in human NCI-H292 cells harboring harboring wild type EGFR preincubated for 60 mins followed by EGF stimulation and measured after 8 mins by SULFO-TAG based electrochemiluminescent assay; assay type: cell-based
[12] = biological target: T1, Epidermal growth factor receptor; assay type: cell-based, PC-9/ER1
[13] = Clearance in human hepatocyte; assay type: ADME, cell-based; settings: hepatocytes
Outline: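 Cryopreserved human hepatocytes used; intrinsic clearance converted to predicted hepatic clearance as (Q × Clint)/(Q + Clint) using liver blood flow Q.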

[14] = tested on: Epidermal growth factor receptor (Homo sapiens), P00533 [L858R,T790M]; assay: In vivo inhibition of EGFR L858R/T790M double mutant in SCID mouse xenografted with human NCI-H1975 cells assessed as reduction in AKT phosphorylation at S473 residue at 50 mg/kg, po and measured after 8 hrs by MSD assay; assay type: functional, organism-based
Epidermal growth factor receptor (Homo sapiens), P00533 [L858R,T790M], sequence (P00533 whole entry T790M/L858R, looked up): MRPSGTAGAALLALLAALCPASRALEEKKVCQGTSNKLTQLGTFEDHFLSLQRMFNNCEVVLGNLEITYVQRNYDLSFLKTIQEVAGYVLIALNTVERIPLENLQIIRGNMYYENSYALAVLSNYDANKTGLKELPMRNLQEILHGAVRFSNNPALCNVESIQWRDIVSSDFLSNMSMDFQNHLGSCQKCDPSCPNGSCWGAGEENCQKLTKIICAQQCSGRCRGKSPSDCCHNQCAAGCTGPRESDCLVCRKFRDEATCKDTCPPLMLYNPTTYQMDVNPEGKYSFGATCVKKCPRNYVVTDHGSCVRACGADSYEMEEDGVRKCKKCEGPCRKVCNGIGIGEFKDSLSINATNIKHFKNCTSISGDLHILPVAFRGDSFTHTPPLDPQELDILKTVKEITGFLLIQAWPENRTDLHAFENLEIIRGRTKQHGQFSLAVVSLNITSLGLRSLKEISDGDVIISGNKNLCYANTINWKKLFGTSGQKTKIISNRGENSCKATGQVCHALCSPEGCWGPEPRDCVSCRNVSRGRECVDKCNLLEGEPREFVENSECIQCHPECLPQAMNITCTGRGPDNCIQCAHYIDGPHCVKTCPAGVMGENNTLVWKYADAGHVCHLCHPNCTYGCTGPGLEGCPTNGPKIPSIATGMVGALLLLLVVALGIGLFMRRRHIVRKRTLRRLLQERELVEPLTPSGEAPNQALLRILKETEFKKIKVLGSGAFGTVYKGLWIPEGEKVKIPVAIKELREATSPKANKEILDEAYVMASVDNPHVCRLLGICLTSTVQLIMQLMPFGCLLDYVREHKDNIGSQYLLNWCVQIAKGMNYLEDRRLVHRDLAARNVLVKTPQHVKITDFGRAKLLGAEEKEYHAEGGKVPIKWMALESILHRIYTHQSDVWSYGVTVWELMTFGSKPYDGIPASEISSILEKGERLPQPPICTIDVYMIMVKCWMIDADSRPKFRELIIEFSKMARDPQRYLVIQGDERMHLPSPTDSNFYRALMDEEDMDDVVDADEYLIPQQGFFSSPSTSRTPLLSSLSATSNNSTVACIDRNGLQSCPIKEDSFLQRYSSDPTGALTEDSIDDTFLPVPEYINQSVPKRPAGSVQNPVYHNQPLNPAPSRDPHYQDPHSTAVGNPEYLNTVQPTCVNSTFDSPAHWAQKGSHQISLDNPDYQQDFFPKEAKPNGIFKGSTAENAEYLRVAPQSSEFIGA
Outline: (§2)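 H1975 tumor-bearing mice given a single oral dose of 50 or 100 mg/kg; tumors collected at set times; phospho-EGFR, ERK and AKT measured by MSD immunoassay; four animals per group, individual animals plotted.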

[15] = Clearance in mouse plasma at 5 mg/kg,iv; assay type: ADME, organism-based
Outline: (§3)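 Single intravenous dose as a solution in 10/35/55 ethanol/PEG/water (mouse 5 mg kg−1; dog 1 mg kg−1); plasma clearance and steady-state volume of distribution derived from the plasma profile.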

[16] = tested on: Epidermal growth factor receptor (Homo sapiens), P00533 [L858R,T790M]; assay: In vivo inhibition of EGFR L858R/T790M double mutant in SCID mouse xenografted with human NCI-H1975 cells assessed as reduction in AKT phosphorylation at S473 residue at 100 mg/kg, po and measured after 16 hrs by MSD assay; assay type: functional, organism-based; outline: as §2
[17] = Oral bioavailability in mouse at 25 mg/kg; assay type: ADME, organism-based; settings: in vivo
Outline: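 Mouse dosed orally at 25 mg kg−1 as a solution in corn oil; bioavailability compared against the iv arm (5 mg kg−1 in ethanol/PEG/water).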

[18] = tested on: Epidermal growth factor receptor (Homo sapiens), P00533 [L858R,T790M]; assay: In vivo inhibition of EGFR L858R/T790M double mutant in SCID mouse xenografted with human NCI-H1975 cells assessed as reduction in EGFR L858R/T790M double mutant phosphorylation at Y1068 residue at 100 mg/kg, po and measured after 16 hrs by MSD assay; assay type: functional, organism-based; outline: as §2
[19] = Fraction unbound in SCID mouse plasma at 50 to 100 mg/kg,po and measured upto 16 hrs by LC-MS assay; assay type: ADME, organism-based; settings: in vivo, dose 50-100 mg/kg
Plasma [20] = assay: Time during which free plasma concentration exceeds IC50 for inhibition of human EGFR T790M/L858R double mutant autophosphorylation in human NCI-H1975 cells xenografted in SCID mouse at 100 mg/kg, po
[21] = tested on: Epidermal growth factor receptor (Homo sapiens), P00533 [L858R,T790M]; assay: In vivo inhibition of EGFR L858R/T790M double mutant in SCID mouse xenografted with human NCI-H1975 cells assessed as reduction in ERK1/2 phosphorylation at 50 mg/kg, po and measured after 8 hrs by MSD assay; assay type: functional, organism-based; outline: as §2
[22] = tested on: Epidermal growth factor receptor (Homo sapiens), P00533 [L858R,T790M]; assay: In vivo inhibition of EGFR L858R/T790M double mutant in SCID mouse xenografted with human NCI-H1975 cells assessed as reduction in ERK1/2 phosphorylation at 100 mg/kg, po and measured after 16 hrs by MSD assay; assay type: functional, organism-based; outline: as §2
PC-9 = assay: Antiproliferative activity against human PC-9 cells harboring harboring EGFR del (746 to 750) mutant assessed as reduction in cell viability; assay type: functional, cell-based
[23] = tested on: Epidermal growth factor receptor (Homo sapiens), P00533 [L858R,T790M]; assay: In vivo inhibition of EGFR L858R/T790M double mutant in SCID mouse xenografted with human NCI-H1975 cells assessed as reduction in EGFR L858R/T790M double mutant phosphorylation at Y1068 residue at 50 mg/kg, po and measured after 8 hrs by MSD assay; assay type: functional, organism-based; outline: as §2
NCI-H1975 = assay: Antiproliferative activity against human NCI-H1975 cells harboring harboring EGFR L858R/T790M double mutant assessed as reduction in cell viability; assay type: functional, cell-based
[24] = Volume of distribution at steady state in dog at 1 mg/kg,iv; assay type: ADME, organism-based, Canis lupus familiaris; settings: in vivo, read-out: Vdss; outline: as §3
Plasma [25] = assay: Time during which free plasma concentration exceeds IC50 for inhibition of human EGFR T790M/L858R double mutant autophosphorylation in human NCI-H1975 cells xenografted in SCID mouse at 50 mg/kg, po
[26] = Volume of distribution at steady state in mouse at 5 mg/kg,iv; assay type: ADME, organism-based; settings: in vivo, read-out: Vdss; outline: as §3
[27] = Clearance in dog plasma at 1 mg/kg,iv; assay type: ADME, organism-based, Canis lupus familiaris; outline: as §3
[28] = Oral bioavailability in dog at 2 mg/kg; assay type: ADME, organism-based, Canis lupus familiaris; settings: in vivo
Outline: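 Dog dosed orally at 2 mg kg−1 as a suspension in MCT; bioavailability compared against iv dosing at 1 mg kg−1 in ethanol/PEG/water.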

| SMILES | Ki [1] [nM] | Ki [2] [nM] | Ki [3] [nM] | solubility kinetic at 24 h, 100 µM [4] [µM] | Papp A→B [5] [×10⁻⁶ cm/s] | Ki [6] [nM] | Ki [7] [nM] | IC50 [8] [nM] | CLhep predicted [9] [mL/min/kg] | IC50 [10] [nM] | IC50 [11] [nM] | IC50 [12] [nM] | CLhep predicted [13] [mL/min/kg] | further results |
| --- | --- | --- | --- | --- | --- | --- | --- | --- | --- | --- | --- | --- | --- | --- |
| CC(C)n1cc(C(=O)NC2CCOCC2)c2cnc(Nc3ccnc(-c4cnn(S(=O)(=O)C5CC5)c4)n3)cc21 | 1.6 | 1.4 | 3.4 | 11 (≈ 6.06 µg/mL) | 4.6 | 3.8 | 1.2 |  |  |  |  |  |  |  |
| COC1CCN(c2nccc(Nc3cc4c(cn3)c(C(N)=O)cn4C(C)C)n2)CC1 | 27 | 323 | 167 | 3 (≈ 1.23 µg/mL) | 26 | 363 | 5.3 |  |  |  |  |  |  |  |
| CC(C)c1nn(C(C)C)c2cc(Nc3ccnc(-c4cnn(S(=O)(=O)C5CC5)c4)n3)ncc12 |  |  | < 531 | < 1 | 3.9 |  |  | 3000 | 8.5 | 2400 | > 10000 | 910 | 15 |  |
| CC(C)n1cc(C(=O)NC2COC2)c2cnc(Nc3ccnc(-c4cnn(S(=O)(=O)C5CC5)c4)n3)cc21 | 2 | 2 | 4.6 | 7 (≈ 3.66 µg/mL) | 2.3 | 6.4 | 1.1 |  |  |  |  |  |  |  |
| CC(C)n1nc(N2CC(C(C)(C)O)C2)c2cnc(Nc3ccnc(-c4cnn(S(=O)(=O)C5CC5)c4)n3)cc21 |  |  | 7 | < 1 | 20 |  | < 0.6 | 130 | 8.9 | 32 | 210 | 10 | 7.1 |  |
| CC[C@H](C)n1nc(N2CC(C(C)(C)O)C2)c2cnc(Nc3ccnc(-c4cnn(S(=O)(=O)C5CC5)c4)n3)cc21 |  |  |  | 2 (≈ 1.1 µg/mL) | 8.9 |  |  | 33 | 3.8 | 27 | 218 | 8 | 2.7 | inhibition [14]: Active; clearance [15]: 104 mL/min/kg; inhibition [16]: Active; bioavailability [17]: 19%; inhibition [18]: Active; Fu [19]: 0.009; T>IC50 (Plasma [20]): 16 h; inhibition [21]: Active; inhibition [22]: Active; IC50 (PC-9): 151 nM; inhibition [23]: Active; IC50 (NCI-H1975): 361 nM; Vd [24]: 6.9 L/kg; T>IC50 (Plasma [25]): 8 h; Vd [26]: 3.4 L/kg; clearance [27]: 13 mL/min/kg; bioavailability [28]: 30% |
| CC(C)n1nc(N)c2cnc(Nc3ccnc(-c4cnn(S(=O)(=O)C5CC5)c4)n3)cc21 |  |  | 8.2 | 2 (≈ 0.879 µg/mL) | 16 |  | 0.79 | 80 | 13 | 64 | 3900 | 14 | 8.4 |  |
| Cc1nc2cnc(Nc3ccnc(-c4cnn(S(C)(=O)=O)c4)n3)cc2n1C(C)C | 3.5 | 38 | 324 |  |  | 126 |  |  |  |  |  |  |  |  |
| COC1CCN(c2nccc(Nc3cc4c(cn3)c(C(N)=O)nn4C(C)C)n2)CC1 |  |  | > 100 |  |  |  |  |  |  |  |  |  |  |  |
